Broadly, the IC50 is the point on the concentration scale where inhibition reaches its midpoint. A higher IC50 goes with weaker potency in that assay.

Molecules are shown by their SMILES.

This is an account of results in ChEMBL document CHEMBL1134511, “Development of potent non-carbohydrate imidazole-based small molecule selectin inhibitors with antiinflammatory activity” (J Med Chem, 2001).

In test [1] the target is T1, P-selectin (Homo sapiens, UniProt P16109).
T1 sequence (P16109 whole entry): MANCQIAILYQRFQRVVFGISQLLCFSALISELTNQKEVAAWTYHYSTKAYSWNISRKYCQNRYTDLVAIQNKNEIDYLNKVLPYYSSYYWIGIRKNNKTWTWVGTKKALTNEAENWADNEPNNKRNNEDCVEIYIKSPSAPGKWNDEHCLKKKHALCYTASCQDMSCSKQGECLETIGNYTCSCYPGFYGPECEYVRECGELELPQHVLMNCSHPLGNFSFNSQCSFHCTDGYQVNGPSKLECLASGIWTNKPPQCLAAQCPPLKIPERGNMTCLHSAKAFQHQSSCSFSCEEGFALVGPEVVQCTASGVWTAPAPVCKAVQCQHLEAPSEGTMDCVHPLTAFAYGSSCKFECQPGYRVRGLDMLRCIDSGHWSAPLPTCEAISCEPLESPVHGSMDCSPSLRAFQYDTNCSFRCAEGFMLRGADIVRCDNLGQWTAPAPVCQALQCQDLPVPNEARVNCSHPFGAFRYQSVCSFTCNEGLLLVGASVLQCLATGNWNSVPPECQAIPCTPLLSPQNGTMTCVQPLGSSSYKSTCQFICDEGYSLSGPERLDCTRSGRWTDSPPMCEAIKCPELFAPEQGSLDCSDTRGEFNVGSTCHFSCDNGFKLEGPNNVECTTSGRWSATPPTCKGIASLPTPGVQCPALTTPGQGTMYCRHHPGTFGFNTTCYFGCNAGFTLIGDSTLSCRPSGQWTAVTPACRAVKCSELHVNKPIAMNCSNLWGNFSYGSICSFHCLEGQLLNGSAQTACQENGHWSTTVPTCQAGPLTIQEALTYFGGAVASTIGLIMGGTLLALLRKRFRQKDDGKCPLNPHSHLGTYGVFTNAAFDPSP
Nature of the test: Inhibitory activity against P-selectin using ELISA-based assay. An outline of the steps:
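P-selectin–IgG chimera precomplexed with biotinylated goat F(ab')2 anti-human IgG and streptavidin–alkaline phosphatase, preincubated with compound 30 min RT in 50 mM imidazole pH 7.2, 1% BSA, 1 mM CaCl2. Mix added to sialyl Lewis^x pentaceramide-coated (40-100 pmol/well), BSA-blocked wells, 45 min 37 °C. p-Nitrophenyl phosphate read at 405 nm; chimera-free background subtracted; duplicate/triplicate; IC50 from % inhibition.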

Test [2] deals with T1, P-selectin. Briefly: Inhibitory activity against P-selectin using cell-selectin protein assay.
A further test has as its target T2, E-selectin (Homo sapiens, UniProt P16581).
T2 sequence (P16581 whole entry): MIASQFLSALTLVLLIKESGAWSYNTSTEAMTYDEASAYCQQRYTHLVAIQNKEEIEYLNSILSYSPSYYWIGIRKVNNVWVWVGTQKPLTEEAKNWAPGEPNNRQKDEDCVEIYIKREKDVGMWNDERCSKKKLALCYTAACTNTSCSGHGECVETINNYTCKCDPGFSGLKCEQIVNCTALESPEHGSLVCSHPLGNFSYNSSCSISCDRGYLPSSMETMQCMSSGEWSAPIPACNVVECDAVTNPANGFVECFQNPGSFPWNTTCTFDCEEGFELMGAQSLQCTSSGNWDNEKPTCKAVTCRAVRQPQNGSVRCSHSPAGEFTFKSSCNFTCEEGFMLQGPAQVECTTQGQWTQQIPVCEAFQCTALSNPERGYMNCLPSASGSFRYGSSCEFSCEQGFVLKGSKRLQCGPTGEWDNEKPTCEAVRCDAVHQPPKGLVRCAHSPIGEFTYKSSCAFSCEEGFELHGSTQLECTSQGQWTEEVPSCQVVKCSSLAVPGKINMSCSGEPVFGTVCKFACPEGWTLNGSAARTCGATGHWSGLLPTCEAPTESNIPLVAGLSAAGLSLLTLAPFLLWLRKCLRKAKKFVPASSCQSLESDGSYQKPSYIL
Briefly: Inhibitory activity against Selectin E using cell-cell assay; Not active. The class given is functional. The gist of the method:
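HUVEC monolayers (≤4-5 passages, gelatin-coated wells) activated on assay day with 10 ng/mL IL-1β as native E-selectin source. Compounds at 2× in cold RPMI preincubated 20 min 4 °C in triplicate; BCECF-AM-labelled HL60 cells (2 × 10⁶ cells/mL) added, 30 min 4 °C. Unbound cells washed off, bound cells read by fluorescence; IC50 by Probit analysis.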

Test [3] addresses T1, P-selectin. Briefly: Inhibitory activity against P-selectin using cell-cell assay; Not active. The class given is functional. An outline of the steps: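 CHO cells stably transfected with human P-selectin, plated the day before, used as monolayers. Compounds added at 2× in cold RPMI, 20 min 4 °C; BCECF-AM-labelled HL60 cells (2 × 10⁶ cells/mL) then adhered 30 min at 4 °C. Unbound cells washed off, bound cells read by fluorescence; triplicates; IC50 by Probit analysis.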

On to `O=C(O)/C=C/c1ccc(-c2nc(-c3ccc(/C=C/C(=O)NCCCc4ccccc4)cc3)c(-c3ccc(C4=NOC(C(=O)O)C4)cc3)[nH]2)cc1` (stereo not given), for which the IC50 against P-selectin [1] was 100 µM; against P-selectin [2], 21 µM.
As for `CCCCCCCCCCCCCCCCNC(=O)/C=C/c1ccc(-c2[nH]cnc2-c2ccc(/C=C/C(=O)O)cc2)cc1`, the results for the IC50 against P-selectin [1] and at P-selectin [2] were 17 µM and 40 µM, respectively.
On to `CCCCCCN(CCCCCC)C(=O)/C=C/c1ccc(-c2[nH]cnc2-c2ccc(/C=C/C(=O)O)cc2)cc1`, for which the IC50 entry at E-selectin is “Not Active”; on P-selectin [2], 21 µM; against P-selectin [3] it was “Not Active”.
For the compound `CCCCCCCCCCCCCCCCNC(=O)/C=C/c1ccc(-c2[nH]c(-c3ccc(C4=NOC(C(=O)O)C4)cc3)nc2-c2ccc(/C=C/C(=O)O)cc2)cc1` (stereo not given), the results for the IC50 at P-selectin [1] and on P-selectin [2] were 0.29 µM and 9 µM, respectively.
Turning to `O=C(/C=C/c1ccc(-c2nc(-c3ccc(N4CCCC4)cc3)[nH]c2-c2ccc(C3=NOC(C(=O)O)C3)cc2)cc1)NCCCc1ccccc1` (stereo not given), the figures for the concentration for half-maximal inhibition (IC50) on P-selectin [1], on P-selectin [2] and against P-selectin [3] were 34 µM, 50 µM and “Not Active”, respectively.
On to `CCCCCCCCCCCCCCCCNC(=O)/C=C/c1ccc(-c2[nH]c(-c3ccc(-c4cc(C(=O)O)on4)cc3)nc2-c2ccc(/C=C/C(=O)O)cc2)cc1`, for which the IC50 against P-selectin [1] was 0.13 µM; at P-selectin [2], 2.7 µM.
Take `CCCCCCCCCCCCNC(=O)/C=C/c1ccc(-c2[nH]c(-c3ccc(-c4cc(C(=O)O)on4)cc3)nc2-c2ccc(/C=C/C(=O)O)cc2)cc1`: the IC50 against P-selectin [1] was 3 µM; against E-selectin, “Not Active”; against P-selectin [2] it was 290 µM.
For the compound `CCCCCCCc1ccc(NC(=O)/C=C/c2ccc(-c3[nH]cnc3-c3ccc(/C=C/C(=O)O)cc3)cc2)cc1`, the IC50 on P-selectin [1] came out at 16 µM; against P-selectin [2] it was 44 µM.
As for `CC(=O)N[C@H]1[C@H]([C@H](O)[C@H](O)CO)O[C@@](O[C@H]2[C@@H](O)[C@@H](CO)O[C@@H](O[C@@H]([C@H](O[C@@H]3O[C@@H](C)[C@@H](O)[C@@H](O)[C@@H]3O)[C@H](C=O)NC(C)=O)[C@H](O)CO)[C@@H]2O)(C(=O)O)C[C@@H]1O` [SIALYL LEWIS X], the IC50 against P-selectin [1] was more than 1 µM.
